Measured values: ChEMBL document CHEMBL5260806, “Hydrogen peroxide activated quinone methide precursors with enhanced DNA cross-linking capability and cytotoxicity towards cancer cells” (Eur J Med Chem, 2017)
The source made the active and inactive calls. The rule behind the calls is not given here.

Legend:
Format in all cases: functional
CCRF-CEM = experiment: Anticancer activity against human CCRF-CEM cells assessed as cell growth inhibition at 10 uM incubated for 48 hrs by sulforhodamine B assay; details: read-out: GI
Summary of the method: (§1)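 NCI-60 screen: cell lines grown in RPMI 1640 with 5% FBS and 2 mM L-glutamine, plated in 96-well plates at 5,000–40,000 cells/well depending on doubling time. Each line has one single-dose arm at 10 µM and one dose-response arm giving GI50.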

UACC-257 [1] = experiment: Anticancer activity against human UACC-257 cells assessed as cell growth inhibition at 10 uM incubated for 48 hrs by sulforhodamine B assay; details: read-out: GI
SN12C [2] = experiment: Anticancer activity against human SN12C cells assessed as cell growth inhibition at 10 uM incubated for 48 hrs by sulforhodamine B assay; details: read-out: GI
UO-31 = experiment: Anticancer activity against human UO-31 cells assessed as cell growth inhibition incubated for 48 hrs by sulforhodamine B assay
SK-MEL-28 = experiment: Anticancer activity against human SK-MEL-28 cells assessed as cell growth inhibition at 10 uM incubated for 48 hrs by sulforhodamine B assay; details: read-out: GI
Summary of the method: (§2)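 NCI DTP 60-cell-line screen run at National Cancer Institute. Cells grown in RPMI 1640 with 5% fetal bovine serum and 2 mM L-glutamine, seeded at 5,000–40,000 cells/well depending on doubling time. Single-dose screen at 10 µM gives growth percentage; dose-response series gives GI50.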

IGROV-1 = experiment: Anticancer activity against human IGROV-1 cells assessed as cell growth inhibition incubated for 48 hrs by sulforhodamine B assay; summary of the method: as §1
SK-OV-3 = experiment: Anticancer activity against human SK-OV-3 cells assessed as cell growth inhibition at 10 uM incubated for 48 hrs by sulforhodamine B assay; details: read-out: GI; summary of the method: as §2
SR = experiment: Anticancer activity against human SR cells assessed as cell growth inhibition incubated for 48 hrs by sulforhodamine B assay
SN12C [3] = experiment: Anticancer activity against human SN12C cells assessed as cell growth inhibition incubated for 48 hrs by sulforhodamine B assay
UACC-257 [4] = experiment: Anticancer activity against human UACC-257 cells assessed as cell growth inhibition incubated for 48 hrs by sulforhodamine B assay
HT-29 = experiment: Anticancer activity against human HT-29 cells assessed as cell growth inhibition incubated for 48 hrs by sulforhodamine B assay; summary of the method: as §1
SW-620 = experiment: Anticancer activity against human SW620 cells assessed as cell growth inhibition at 10 uM incubated for 48 hrs by sulforhodamine B assay; details: read-out: GI
SF-295 = experiment: Anticancer activity against human SF-295 cells assessed as cell growth inhibition incubated for 48 hrs by sulforhodamine B assay; summary of the method: as §2
DU-145 = experiment: Anticancer activity against human DU-145 cells assessed as cell growth inhibition incubated for 48 hrs by sulforhodamine B assay; summary of the method: as §1
Malme-3M = experiment: Anticancer activity against human Malme-3M cells assessed as cell growth inhibition incubated for 48 hrs by sulforhodamine B assay; summary of the method: as §2
HOP-62 = experiment: Anticancer activity against human HOP-62 cells assessed as cell growth inhibition at 10 uM incubated for 48 hrs by sulforhodamine B assay; details: read-out: GI; summary of the method: as §1
NCI-H226 = experiment: Anticancer activity against human NCI-H226 cells assessed as cell growth inhibition incubated for 48 hrs by sulforhodamine B assay; summary of the method: as §2
OVCAR-3 [5] = experiment: Anticancer activity against human OVCAR-3 cells assessed as cell growth inhibition incubated for 48 hrs by sulforhodamine B assay; summary of the method: as §2
[6] = Anticancer activity against human CLL cells assessed as reduction in cell viability incubated for 24 hrs by Annexin/PI staining based fluorescence assay
Summary of the method: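 CLL lymphocytes were taken from patients' peripheral blood (n=3) by Ficoll-Hypaque, suspended in 10% autologous plasma in RPMI, and exposed to 1, 5, 10, 20, 50 and 100 µM. Viability was measured by annexin V/propidium iodide binding. IC50 comes from one representative patient.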

Hs-578T = experiment: Anticancer activity against human Hs-578T cells assessed as cell growth inhibition at 10 uM incubated for 48 hrs by sulforhodamine B assay; details: read-out: GI; summary of the method: as §1
NCI-H522 [7] = experiment: Anticancer activity against human NCI-H522 cells assessed as cell growth inhibition incubated for 48 hrs by sulforhodamine B assay; summary of the method: as §2
CLL cell = experiment: Induction of DNA damage in chronic lymphocytic leukemia patient lymphocytes assessed as gamma-H2Ax phosphorylation at Ser139 residue at 10 uM after 24 hrs by FITC-staining based flow cytometry; details: Homo sapiens
Summary of the method: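 Patient CLL lymphocytes, Ficoll-hypaque isolated, in RPMI with 10% autologous plasma, untreated or exposed to 10 µM for 24 h. Cells washed in PBS, fixed in ice-cold 70% ethanol and held at −20 °C. Then permeabilised, stained with FITC anti-H2AX Ser139 antibody and read by flow cytometry.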

NCI-H522 [8] = experiment: Anticancer activity against human NCI-H522 cells assessed as cell growth inhibition at 10 uM incubated for 48 hrs by sulforhodamine B assay; details: read-out: GI; summary of the method: as §2
COLO 205 = experiment: Anticancer activity against human COLO 205 cells assessed as cell growth inhibition incubated for 48 hrs by sulforhodamine B assay; summary of the method: as §1
SK-MEL-5 = experiment: Anticancer activity against human SK-MEL-5 cells assessed as cell growth inhibition incubated for 48 hrs by sulforhodamine B assay; summary of the method: as §2
PC-3 = experiment: Anticancer activity against human PC-3 cells assessed as cell growth inhibition at 10 uM incubated for 48 hrs by sulforhodamine B assay; details: read-out: GI; summary of the method: as §2
OVCAR-3 [9] = experiment: Anticancer activity against human OVCAR-3 cells assessed as cell growth inhibition at 10 uM incubated for 48 hrs by sulforhodamine B assay; details: read-out: GI; summary of the method: as §2
K562 = experiment: Anticancer activity against human K562 cells assessed as cell growth inhibition incubated for 48 hrs by sulforhodamine B assay; summary of the method: as §1
SF-539 = experiment: Anticancer activity against human SF-539 cells assessed as cell growth inhibition at 10 uM incubated for 48 hrs by sulforhodamine B assay; details: read-out: GI; summary of the method: as §2
OVCAR-4 = experiment: Anticancer activity against human OVCAR-4 cells assessed as cell growth inhibition incubated for 48 hrs by sulforhodamine B assay; summary of the method: as §2
786-0 = experiment: Anticancer activity against human 786-0 cells assessed as cell growth inhibition incubated for 48 hrs by sulforhodamine B assay; summary of the method: as §1
DNA = experiment: Induction of [32P]-labeled 49-mer oligonucleotide duplex DNA 25 (unknown origin) interstrand cross-linking at 2 mM for 24 hrs without H2O2 by PAGE
BT-549 = experiment: Anticancer activity against human BT-549 cells assessed as cell growth inhibition incubated for 48 hrs by sulforhodamine B assay; summary of the method: as §1
NCI-H23 = experiment: Anticancer activity against human NCI-H23 cells assessed as cell growth inhibition at 10 uM incubated for 48 hrs by sulforhodamine B assay; details: read-out: GI; summary of the method: as §2
EKVX = experiment: Anticancer activity against human EKVX cells assessed as cell growth inhibition incubated for 48 hrs by sulforhodamine B assay; summary of the method: as §1
OVCAR-8 = experiment: Anticancer activity against human OVCAR-8 cells assessed as cell growth inhibition at 10 uM incubated for 48 hrs by sulforhodamine B assay; details: read-out: GI; summary of the method: as §2
MDA-MB-435 = experiment: Anticancer activity against human MDA-MB-435 cells assessed as cell growth inhibition incubated for 48 hrs by sulforhodamine B assay; summary of the method: as §2
SF-268 = experiment: Anticancer activity against human SF-268 cells assessed as cell growth inhibition at 10 uM incubated for 48 hrs by sulforhodamine B assay; details: read-out: GI; summary of the method: as §2

Structure (SMILES): COc1cc(CBr)c(B2OC(C)(C)C(C)(C)O2)c(CBr)c1
- inhibition of growth at 10 µM (CCRF-CEM): < 50%
- inhibition of growth at 10 µM (UACC-257 [1]): < 50%
- inhibition of growth at 10 µM (SN12C [2]): < 50%
- GI50 (UO-31): 2000 nM
- inhibition of growth at 10 µM (SK-MEL-28): < 50%
- GI50 (IGROV-1): 2000 nM
- inhibition of growth at 10 µM (SK-OV-3): < 50%
- GI50 (SR): 2000 nM
- GI50 (SN12C [3]): 2000 nM
- GI50 (UACC-257 [4]): 2000 nM
- GI50 (HT-29): 2000 nM
- inhibition of growth at 10 µM (SW-620): < 50%
- GI50 (SF-295): 2000 nM
- GI50 (DU-145): 2000 nM
- GI50 (Malme-3M): 2000 nM
- inhibition of growth at 10 µM (HOP-62): < 50%
- GI50 (NCI-H226): 2000 nM
- GI50 (OVCAR-3 [5]): 2000 nM
- IC50 [6]: 28400 nM
- inhibition of growth at 10 µM (Hs-578T): < 50%
- GI50 (NCI-H522 [7]): 2000 nM
- Activity (CLL cell): Active
- inhibition of growth at 10 µM (NCI-H522 [8]): < 50%
- GI50 (COLO 205): 2000 nM
- GI50 (SK-MEL-5): 2000 nM
- inhibition of growth at 10 µM (PC-3): < 50%
- inhibition of growth at 10 µM (OVCAR-3 [9]): < 50%
- GI50 (K562): 2000 nM
- inhibition of growth at 10 µM (SF-539): < 50%
- GI50 (OVCAR-4): 2000 nM
- GI50 (786-0): 2000 nM
- Activity (DNA): 0%
- GI50 (BT-549): 2000 nM
- inhibition of growth at 10 µM (NCI-H23): < 50%
- GI50 (EKVX): 2000 nM
- inhibition of growth at 10 µM (OVCAR-8): < 50%
- GI50 (MDA-MB-435): 2000 nM
- inhibition of growth at 10 µM (SF-268): < 50%
